ChEMBL document CHEMBL3232973, “The identification of novel 5'-amino gemcitabine analogs as potent RRM1 inhibitors” (Bioorg Med Chem, 2014)
The source made the active and inactive calls. No cut-off for these calls is given here.

Columns and labels:
[1] = target: T1, Ribonucleoside-diphosphate reductase large subunit (Homo sapiens) (UniProt P23921); experiment: Inhibition of RRM1 in human U2OS cells assessed as gammaH2AX induction after 2 hrs by FITC/propidium iodide-staining based flow cytometry in presence of SCH900776; type: cell-based
T1 sequence (whole entry): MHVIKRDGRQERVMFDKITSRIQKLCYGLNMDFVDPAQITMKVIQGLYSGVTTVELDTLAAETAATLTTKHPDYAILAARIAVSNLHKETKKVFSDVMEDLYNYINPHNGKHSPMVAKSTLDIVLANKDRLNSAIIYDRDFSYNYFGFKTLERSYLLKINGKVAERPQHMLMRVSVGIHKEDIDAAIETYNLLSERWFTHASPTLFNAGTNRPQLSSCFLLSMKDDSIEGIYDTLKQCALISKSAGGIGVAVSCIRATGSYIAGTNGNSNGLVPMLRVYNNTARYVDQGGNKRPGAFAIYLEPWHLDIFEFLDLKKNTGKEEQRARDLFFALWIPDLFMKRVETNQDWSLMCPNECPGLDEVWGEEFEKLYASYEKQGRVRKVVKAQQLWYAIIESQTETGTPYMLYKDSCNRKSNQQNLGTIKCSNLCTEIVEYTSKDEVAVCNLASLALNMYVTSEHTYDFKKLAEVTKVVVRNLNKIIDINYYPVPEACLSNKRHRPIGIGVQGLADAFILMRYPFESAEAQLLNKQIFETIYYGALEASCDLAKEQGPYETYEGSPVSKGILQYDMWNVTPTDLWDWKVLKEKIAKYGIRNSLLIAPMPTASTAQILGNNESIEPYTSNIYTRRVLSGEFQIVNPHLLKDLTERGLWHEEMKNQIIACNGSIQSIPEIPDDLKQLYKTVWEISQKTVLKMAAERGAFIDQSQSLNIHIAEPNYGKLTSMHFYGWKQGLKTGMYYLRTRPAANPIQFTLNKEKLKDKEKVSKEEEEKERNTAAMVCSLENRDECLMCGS
Summary of the method: (§1)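 U2OS cells were given titrated compound overnight, then kept with or without 0.5 uM SCH 900776 for a further 2 h in the compound's presence. Cells were fixed and permeabilized in 70% ethanol, stained with FITC anti-γH2AX antibody and counterstained with propidium iodide. Read-out was flow cytometry or imaging, given as % γH2AX-positive cells.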

[2] = target: T1, Ribonucleoside-diphosphate reductase large subunit (Homo sapiens); experiment: Inhibition of RRM1 in human U2OS cells assessed as gammaH2AX induction at 0.5 to 125 uM after 2 hrs by FITC/propidium iodide-staining based flow cytometry in presence of SCH900776; type: cell-based; summary of the method: as §1
[3] = target: T1, Ribonucleoside-diphosphate reductase large subunit (Homo sapiens); experiment: Inhibition of RRM1 in human U2OS cells assessed as gammaH2AX induction at 0.5 to 125 uM after 2 hrs by FITC/propidium iodide-staining based flow cytometry in absence of SCH900776; type: cell-based; summary of the method: as §1
[4] = Binding affinity to yeast RRM1 assessed as reduction of unbound compound level by line-broadening NMR spectroscopy; parameters: species or system Saccharomyces cerevisiae
[5] = test system: Saccharomyces cerevisiae; experiment: Binding affinity to yeast RRM1 assessed as reduction of free compound level by line-broadening NMR spectroscopy relative to control; parameters: scale not given: the % may be the effect or the level left
[6] = test system: Saccharomyces cerevisiae; experiment: Binding affinity to yeast RRM1 assessed as reduction of unbound-compound level at 200 uM by NOESY-spectroscopy
[7] = Competitive binding affinity to yeast RRM1 assessed as reduction in CDP NMR signals by STD-NMR spectroscopy; parameters: species or system Saccharomyces cerevisiae
[8] = target: T2, Ribonucleotide reductase (Homo sapiens) (UniProt P23921+Q7LG56); experiment: Inhibition of human RRM1/RNR2 activity using CDP as substrate assessed as reduction of dCDP production at 100 uM preincubated for 30 mins followed by substrate addition measured after 1 hr by NMR spectroscopy; type: protein-complex assay
Summary of the method: (§2)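 Human RRM1 and RNR2 were run at 27 °C in 50 mM d-Tris in D2O, pH 7.6, with 10 mM d-DTT. Compound was preincubated 30 min with active enzyme and 1 mM ATP. CDP was then added to start the reaction, which was heat-quenched after 1 h. 1H NMR measured dCDP formed and CDP consumed against control spectra. Controls were dATP, didox and gemcitabine diphosphate.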

[9] = target: T1, Ribonucleoside-diphosphate reductase large subunit (Homo sapiens); experiment: Inhibition of RRM1 in human CEM cells assessed as depletion of dATP level at 1 uM after 2 hrs by HPLC analysis; type: cell-based; details: CCRF-CEM
Summary of the method: (§3)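 CEM cells were treated for 2 h, with untreated cells as control. Pellets were taken up in ice-cold water and deproteinized with an equal volume of 6% TCA. Supernatants were neutralized with NH4OH, then run on ion-pair HPLC (tetrabutylammonium hydroxide/KH2PO4, pH 7.0 gradient) with UV detection at 260 nm. Pool levels are peak AUC, in triplicate.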

[10] = target: T2, Ribonucleotide reductase (Homo sapiens); experiment: Inhibition of human RRM1/RNR2 activity using CDP as substrate assessed as reduction of CDP consumption at 100 uM preincubated for 30 mins followed by substrate addition measured after 1 hr by NMR spectroscopy; type: protein-complex assay; summary of the method: as §2
[11] = target: T1, Ribonucleoside-diphosphate reductase large subunit (Homo sapiens); experiment: Inhibition of RRM1 in human CEM cells assessed as depletion of dCTP level at 1 uM after 2 hrs by HPLC analysis; type: cell-based; details: CCRF-CEM; summary of the method: as §3
[12] = target: T1, Ribonucleoside-diphosphate reductase large subunit (Homo sapiens); experiment: Inhibition of RRM1 in human CEM cells assessed as depletion of dGTP level at 1 uM after 2 hrs by HPLC analysis; type: cell-based; details: CCRF-CEM; summary of the method: as §3

SMILES	inhibition [1]	inhibition [2]	inhibition [3]	Kd [4] [µM]	Activity [5] [%]	Ki [7] [µM]	inhibition [8] [%]	inhibition [9]	inhibition [10] [%]	inhibition [11]	inhibition [12]	Activity [6]
C[C@H](NC[C@H]1O[C@@H](n2ccc(N)nc2=O)C(F)(F)[C@@H]1O)c1ccnn1C	Dose-dependent effect	Active	Active	–	–	–	–	–	–	–	–	–
Nc1ccn([C@@H]2O[C@H](CNCCN3CCCC3=O)[C@@H](O)C2(F)F)c(=O)n1	Dose-dependent effect	Active	Active	–	–	–	–	–	–	–	–	–
Nc1ccn([C@@H]2O[C@H](CN3CCn4nccc4C3)[C@@H](O)C2(F)F)c(=O)n1	Dose-dependent effect	Active	Active	200	27	150	32	Active	32	Active	Active	Active

Further lines, with some results ahead:

inhibition [1]	inhibition [2]	inhibition [3]	Kd [4] [µM]	Activity [5] [%]	Ki [7] [µM]	inhibition [8] [%]	inhibition [9]	inhibition [10] [%]	inhibition [11]	inhibition [12]	SMILES	Activity [6]
Dose-dependent effect	Active	Active	–	–	–	–	–	–	–	–	Nc1ccn([C@@H]2O[C@H](CNCc3ccco3)[C@@H](O)C2(F)F)c(=O)n1	–
–	Active	Active	–	–	–	–	–	–	–	–	Nc1ccn([C@@H]2O[C@H](CO)[C@@H](O)C2(F)F)c(=O)n1	–
